Source: PubChem BioAssay (several laboratories)
TMEM16A inh: TMEM16A chloride channel inhibitors, primary screen, cell-based, HTS. 1.2% of 310,000 active. HEK293 TMEM16A/YFP iodide influx fluorescence, ionomycin. Anoctamin-1 (Mus musculus), Q8BHY3. AID 588511, 2011. normalized B-score (activity score, 25-100; higher = stronger inhibition) at 10 µM;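 active = ratio plate-corrected score three or more library SD toward inhibition, starting fluorescence score within five deviations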;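 note: score derived from kinetic fluorescence span divided by baseline fluorescence per well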
TMEM16A act: TMEM16A chloride channel activators or potentiators, primary screen, cell-based, HTS | Anoctamin-1 (Mus musculus), Q8BHY3 | 0.3% of 340,000 active | AID 623877, 2012 | HEK293 TMEM16A/YFP-H148Q/I152L, iodide quench fluorescence; hits give low values | B-score at 10 µM;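 active = fluorescence-ratio B-score plate-corrected deviation score at least 3 library SD below zero, with starting fluorescence score within 5 deviations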;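 note: channel opened by trigger with iodide after compound preincubation; score built on the fluorescence ratio of max minus min over baseline; more negative score means more quench and so TMEM16A activation or potentiation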
MC4R antagonist: MC4R antagonists of cAMP signaling, primary screen, cell-based, TR-FRET, antagonist arm of biased-ligand search; Melanocortin receptor 4 (Homo sapiens), P32245; MC4R-expressing cells, MTII-stimulated cAMP, LANCE TR-FRET; inhibition, % at 6.5 µM; 0.48% of 360,000 active; AID 540295, 2011;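 active = inhibition above its plate's cutoff, the mean of tested wells on that plate plus 3 SD, cut at about 29% in these data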;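 note: 0% = Melanotan II alone and 100% = Melanotan II plus saturating MCL0020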
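Assay system: U2OS-MC4R stable cell line; Also added: Melanotan II; Technique: Eu-cAMP/anti-cAMP TR-FRET, emission 671 nm; Times: 30-min compound, 1-h challenge, 1-h detection, room temperature.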
Beta cell apopt: inhibitors of cytokine-induced beta cell apoptosis, primary screen, luminescence; 0.8% of 300,000 active; protection from apoptosis, % (test concentration not listed); INS-1E cytokine-induced death, ATP luminescence, 48 h; percent of positive-control rescue, neutral wells zero;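 active = Every replicate reaches about 75%, or at least half do and their mean reaches it too, limit read from the data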;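 note: 0% = cytokine-treated negative control wells and 100% = positive control rescue; higher means more ATP so stronger rescue from cytokine killing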
MC4R ag barr: MC4R agonists recruiting beta-arrestin, primary screen, cell-based, luminescence, agonist arm of biased-ligand search | AID 540308, 2011 | Melanocortin receptor 4 (Homo sapiens), P32245 | activation, % at 8.9 µM | U2OS MC4R beta-arrestin complementation; percent of melanotan II response, DMSO zero | 0.98% of 360,000 active;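 active = activation above a per-plate cutoff, the mean activation of sample wells on that plate plus 3 SD, cut at about 8% in these data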
CSC inhib: cancer stem cell viability inhibitors, primary screen, luminescence; cancer stem cell-like cells viability; inhibition, % at 7.5 µM; 1.1% of 300,000 active; AID 2717, 2010; in the data active = inhibition above about 75%; tested in HMLE shEcad cells
TMEM16A reconf: TMEM16A chloride channel inhibitors, confirmation, cell-based, re-confirmation; 39% of 2,300 active; inhibition, % at 10 µM; HEK293 TMEM16A/YFP-H148Q, iodide quench fluorescence; ionomycin added to raise cell calcium; shares compounds with TMEM16A inh;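 active = mean duplicate percent inhibition, scaled so buffer wells are 0 and the reference blocker 100, over three buffer SD above buffer mean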
TMEM16A Ca cntr: calcium mobilization in TMEM16A/YFP HEK293 cells, confirmation, counter-screen for TMEM16A inhibitor project; Fluo4 calcium mobilization; 2% of 2,300 active; shares compounds with TMEM16A inh; calcium response (% of ionomycin), % at 10 µM;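 active = duplicate-averaged calcium signal over 20% of the ionomycin maximum, relative to buffer baseline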;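 note: each well's signal is peak minus trough fluorescence divided by its pre-addition baseline; 0% = buffer wells and 100% = ionomycin wells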
YFP-HEK293 quench: iodide YFP quench changes in parental YFP-HEK293, counter-screen for TMEM16A inhibitor project, cell-based; shares compounds with TMEM16A inh; 2,300 tested, under 10 active; AID 652233, 2013; ionomycin; YFP ratio F(max-min)/F0 at 10 µM;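 active = yellow fluorescent protein signal ratio exceeding the buffer control mean by over 5 SD of those controls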;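 note: ratio is mean of duplicate wells from kinetic YFP trace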
ClC-1 inh: ClC-1 chloride channel inhibition, selectivity assay for TMEM16A inhibitor project, cell-based, voltage-dependent ClC-1; shares compounds with TMEM16A inh; CHO ClC-1-YFP, iodide influx fluorescence quench; iodide control reads 0, buffer control 100; ratio percent, % at 10 µM; 2,300 tested, under 10 active;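 active = duplicate-mean ratio percent above the mean of iodide-only control wells, which defines zero, plus 5 of their SD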;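 note: higher percent means stronger block of ClC-1 iodide influx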
Active calls of the source: *. Shown are actives, neighbours in structure and some others; about 3.8% of the full set was active somewhere.

What do the screens show for `Cn1c(SCC(=O)Nc2ccc(F)cc2)nc2c([nH]c3ccccc32)c1=O`?
TMEM16A inh: inactive; TMEM16A act: inactive; MC4R antagonist: -11.2; Beta cell apopt: 29.9; MC4R ag barr: 2.7; CSC inhib: 15.1

Results for COC(=O)CN1C(=O)C(C)=C(c2ccc(C)cc2)S1(=O)=O ?
TMEM16A inh: inactive; TMEM16A act: inactive; MC4R antagonist: 10.2; Beta cell apopt: -0.5; MC4R ag barr: -2.0; CSC inhib: -5.3

How did CCOc1cc(/C=N/Nc2nc(C)cc(=O)[nH]2)ccc1O do in these assays?
TMEM16A inh: inactive; TMEM16A act: inactive; MC4R antagonist: -7.2; Beta cell apopt: 1.8; MC4R ag barr: -2.3; CSC inhib: -5.9

How did CSc1nc2ccc(NS(=O)(=O)c3ccc(Cl)s3)cc2s1 do in these assays?
TMEM16A inh: 100*; TMEM16A act: inactive; MC4R antagonist: 0.7; Beta cell apopt: -6.5; MC4R ag barr: -1.6; CSC inhib: 32.7; TMEM16A reconf: 32.5%*; TMEM16A Ca cntr: inactive; YFP-HEK293 quench: -0.896; ClC-1 inh: -17.0

How did CC(C)CC1CC(=O)OC1(C)C(=O)CSc1nc2ccccc2s1 (centres undefined) do in these assays?
TMEM16A inh: 100*; TMEM16A act: inactive; MC4R antagonist: 7.3; Beta cell apopt: -5.8; MC4R ag barr: -0.9; CSC inhib: -0.4; TMEM16A reconf: inactive; TMEM16A Ca cntr: inactive; YFP-HEK293 quench: -1.19; ClC-1 inh: -6.0

What do the screens show for `CCCN1CCc2c(sc(NC(=O)c3ccc(S(=O)(=O)N(C)c4ccccc4)cc3)c2C(=O)NC)C1`?
TMEM16A inh: inactive; TMEM16A act: inactive; MC4R antagonist: 13.8; Beta cell apopt: 8.4; MC4R ag barr: -0.7; CSC inhib: 78.1*; TMEM16A reconf: 23.5%*; TMEM16A Ca cntr: inactive; YFP-HEK293 quench: -0.774; ClC-1 inh: 3.5

How did CC(C)C[C@H](N)c1nnc(SCC(=O)Nc2ccc(Br)cc2)o1 do in these assays?
TMEM16A inh: inactive; TMEM16A act: inactive; MC4R antagonist: -1.1; Beta cell apopt: -5.9; MC4R ag barr: -0.6; CSC inhib: -25.1

How did COc1ccc(Cl)cc1-n1c(=S)sc2c(=O)[nH]c(SCC(=O)C(C)(C)C)nc21 do in these assays?
TMEM16A inh: 100*; TMEM16A act: inactive; MC4R antagonist: 25.1; MC4R ag barr: 2.5; TMEM16A reconf: 27.5%*; TMEM16A Ca cntr: inactive; YFP-HEK293 quench: -1.11; ClC-1 inh: -29.5

Results for CCCCNC(=O)C1(C)CCN1C(=O)c1cccnc1Oc1ccccc1 (centres undefined) ?
MC4R antagonist: 2.9; MC4R ag barr: 0.3

How did Cc1nnc2ccc(N3CCCC3)nn12 do in these assays?
TMEM16A inh: 25*; TMEM16A act: inactive; MC4R antagonist: 14.7; Beta cell apopt: -9.0; MC4R ag barr: 0.3; CSC inhib: -6.7; TMEM16A reconf: inactive; TMEM16A Ca cntr: inactive; YFP-HEK293 quench: -0.935; ClC-1 inh: -19.0

What do the screens show for `O=C(Nc1nc(-c2ccccc2)cs1)c1cccs1`?
TMEM16A inh: 25*; TMEM16A act: inactive; MC4R antagonist: -1.2; Beta cell apopt: 5.4; MC4R ag barr: -1.4; CSC inhib: -1.8; TMEM16A reconf: 22.0%*; TMEM16A Ca cntr: inactive; YFP-HEK293 quench: -1.05; ClC-1 inh: -2.0

Results for CSc1ccc(CN(C)C(=O)c2ccc(S(=O)(=O)Nc3ccccc3)cc2)cc1 ?
TMEM16A inh: 25*; TMEM16A act: inactive; MC4R antagonist: -1.4; Beta cell apopt: 4.5; MC4R ag barr: -1.4; CSC inhib: -4.8; TMEM16A reconf: inactive; TMEM16A Ca cntr: inactive; YFP-HEK293 quench: -1.2; ClC-1 inh: -11.5

What do the screens show for `O=[N+]([O-])c1cc(Cl)cc(/C=N/NC(=S)Nc2ccc(S(=O)(=O)N3CCOCC3)cc2)c1O`?
TMEM16A inh: 25*; TMEM16A act: inactive; MC4R antagonist: 27.4; Beta cell apopt: 12.5; MC4R ag barr: -3.9; CSC inhib: 22.7; TMEM16A reconf: 70.0%*; TMEM16A Ca cntr: inactive; YFP-HEK293 quench: -0.733; ClC-1 inh: 4.0

Results for Cc1nc2ccccc2cc1OCc1ccccc1 ?
TMEM16A inh: 100*; TMEM16A act: inactive; MC4R antagonist: -1.7; Beta cell apopt: 43.3; MC4R ag barr: 8.5*; CSC inhib: -5.9; TMEM16A reconf: 32.0%*; TMEM16A Ca cntr: inactive; YFP-HEK293 quench: -0.946; ClC-1 inh: -19.5

Results for Cc1noc(NS(=O)(=O)c2ccc(N/C=C\C(=O)c3ccncc3)cc2)c1C ?
TMEM16A inh: inactive; TMEM16A act: inactive; MC4R antagonist: 2.2; Beta cell apopt: -2.4; MC4R ag barr: -1.7; CSC inhib: 6.3

What do the screens show for `CC(C)OC(=O)C(CC(=O)O)NCc1ccccc1` (centres undefined)?
TMEM16A inh: inactive; TMEM16A act: inactive; MC4R antagonist: -1.4; Beta cell apopt: -5.6; MC4R ag barr: 0.2; CSC inhib: -5.8; TMEM16A reconf: inactive; TMEM16A Ca cntr: inactive; YFP-HEK293 quench: -0.975; ClC-1 inh: -16.5

What do the screens show for `CCCCC(=O)Nc1ccc(Cl)cc1F`?
MC4R antagonist: 7.2; MC4R ag barr: 0.5

What do the screens show for `Cc1cc(C(=O)COc2ccc(-c3nnco3)cc2)c(C)n1Cc1ccccc1`?
TMEM16A inh: 100*; TMEM16A act: inactive; MC4R antagonist: 2.8; Beta cell apopt: 11.6; MC4R ag barr: 0.0; TMEM16A reconf: 18.0%*; TMEM16A Ca cntr: inactive; YFP-HEK293 quench: -0.839; ClC-1 inh: -16.0
